hIAP act = human IAP activators, primary screen, biochemical, luminescence, uHTS. purified human IAP, CDP-Star luminescence, 30 min; active compounds read high; 1 = vehicle-only enzyme, 0 = enzyme-free background. hit rate 0.16% among 330,000. activation factor at 10 µM. Intestinal-type alkaline phosphatase (Homo sapiens), P09923;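 active means activation factor of the enzyme at least 2-fold when tested at 20 µM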
Target sequence (P09923 whole entry, looked up): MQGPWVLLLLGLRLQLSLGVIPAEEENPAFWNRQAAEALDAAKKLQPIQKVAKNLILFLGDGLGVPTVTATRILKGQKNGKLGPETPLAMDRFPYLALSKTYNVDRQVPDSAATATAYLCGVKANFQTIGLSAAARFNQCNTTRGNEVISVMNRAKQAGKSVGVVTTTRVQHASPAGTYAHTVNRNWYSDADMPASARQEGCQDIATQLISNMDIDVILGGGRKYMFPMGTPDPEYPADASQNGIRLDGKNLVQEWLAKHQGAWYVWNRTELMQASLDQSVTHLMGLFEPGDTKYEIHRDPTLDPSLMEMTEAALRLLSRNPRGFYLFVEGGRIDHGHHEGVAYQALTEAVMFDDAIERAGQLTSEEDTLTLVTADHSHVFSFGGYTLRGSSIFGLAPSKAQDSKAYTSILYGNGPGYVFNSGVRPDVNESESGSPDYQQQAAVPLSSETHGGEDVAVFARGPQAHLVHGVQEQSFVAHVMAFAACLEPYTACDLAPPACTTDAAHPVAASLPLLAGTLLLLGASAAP
mIAP activ = activators of mouse IAP, primary screen, biochemical, luminescence, uHTS; intestinal alkaline phosphatase [Mus musculus]; muIAP, CDP-Star luminescence, 30 min; active compounds read high; 1 = vehicle-only enzyme signal, 0 = enzyme-free wells; activation factor at 10 µM; hit rate 0.24% among 330,000; AID 2805, 2010;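 active means activation factor of at least 2 at 20 µM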
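Assay system: mouse IAP enzyme / Compound: DMSO-dissolved test compounds / Timing: 30 min, room temperature / Measured by: luminescence from enzymatic CDP-Star hydrolysis / Control set: DMSO-only wells, enzyme-free buffer wells as negative control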
hIAP block = human IAP inhibitors, primary screen, biochemical, luminescence, uHTS. inhibition, % at 10 µM. purified IAP, CDP-Star luminescence, 30 min. hit rate 0.12% among 330,000. Intestinal-type alkaline phosphatase (Homo sapiens), P09923. AID 2544, 2010;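 active means inhibition reaching a set limit with compound at 10 µM in the primary screen, cut at about 35% in these data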;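 further: plate controls were DMSO wells with enzyme for no effect and no-enzyme buffer wells for full effect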
mIAP inh = inhibitors of mouse IAP, primary screen, biochemical, luminescence, uHTS | intestinal alkaline phosphatase [Mus musculus] | inhibition, % at 10 µM | purified mouse IAP, CDP-Star luminescence, 30 min | hit rate 0.2% among 330,000 | AID 2806, 2010;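 active means inhibition of at least 40% at 10 µM in the primary screen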;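 further: plate controls were DMSO with enzyme for no effect and no enzyme wells for full effect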
bIAP activator = bovine intestinal alkaline phosphatase activators, primary screen, biochemical, bovine IAP, CDP-star luminescence. alkaline phosphatase, intestinal [Bos taurus]. purified bovine IAP, 30 min; active compounds read high; fold of DMSO-control signal, blank-subtracted. activation factor at 20 µM. hit rate 0.17% among 200,000. AID 1016, 2008;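 active means activation factor of 2 or more at 20 µM, a signal rise over negative controls twice the positive control's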
bIAP inhibitor = bovine intestinal alkaline phosphatase inhibitors, primary screen, selectivity assay for TNAP inhibitor project, biochemical, bovine IAP, CDP-star luminescence; alkaline phosphatase, intestinal [Bos taurus]; purified bovine IAP, 30 min; inhibition, % at 20 µM; 190,000 tested, under 10 active;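 active means over 50% inhibition of intestinal alkaline phosphatase at 20 µM in the single-dose screen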
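Assay system – bovine IAP enzyme · Quantity – bovine IAP at 1/65,000,000 final dilution · Detection – CDP-star luminescence signal · Times – 30 min reaction at room temperature · Also added – CDP-star substrate at 30 µM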
hIAP act confirm = human IAP activators, confirmation, biochemical, luminescence, single concentration, uHTS hits. shares compounds with hIAP act. purified IAP, CDP-Star luminescence, 30 min; active compounds read low. activation (%Activity, negative = activation), % at 8.3 µM. hit rate 10% among 880;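 active means at least twofold enzyme activation in any of six single-dose repeats, which the averaged readout prints as negative percent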
The depositor's hits bear a star. This is a sample that favours compounds with a hit; in the whole collection about 0.79% have one here.

How did CCOc1ccc2nc(COC(=O)c3cccc([N+](=O)[O-])c3)c(C(C)=O)[n+]([O-])c2c1 do in these assays?
hIAP act: 0.98; mIAP activ: 0.95; hIAP block: 2; mIAP inh: 5

Results for Cc1c(/C=N/NC(=O)c2cc(Br)ccc2O)c(=O)n(C)c(=O)n1C ?
hIAP act: 2.1*; mIAP activ: 0.98; hIAP block: -114; mIAP inh: 2; hIAP act confirm: -35

How did O=C(Nc1ccncc1)Nc1cccc(C(F)(F)F)c1 do in these assays?
hIAP act: 1; mIAP activ: 1.1; hIAP block: -3; mIAP inh: -8

What do the screens show for `Cn1cccc1C(=O)NCc1ccccn1`?
hIAP act: 1.1; mIAP activ: 1; hIAP block: -5; mIAP inh: -1

Results for CCCCn1c(O)c(N=Nc2ccccc2O)c2ccccc21 ?
hIAP act: 2.7*; mIAP activ: 0.8; hIAP block: -174; mIAP inh: 20; hIAP act confirm: 6

How did COc1ccccc1/C=C/C=N/n1c(-c2cc(C)[nH]n2)n[nH]c1=S do in these assays?
hIAP act: 2.1*; mIAP activ: 1; hIAP block: -111; mIAP inh: -1; bIAP activator: 1; bIAP inhibitor: 0; hIAP act confirm: 11

How did CCc1ccc(N/C(N)=N/c2nc(CSc3ncccn3)cc(=O)[nH]2)cc1 do in these assays?
hIAP act: 2*; mIAP activ: 1; hIAP block: -103; mIAP inh: 0; bIAP activator: 1; bIAP inhibitor: -4; hIAP act confirm: -44

What do the screens show for `CCCCCC(=O)Nc1ccc(Cl)cn1`?
hIAP act: 0.3; mIAP activ: 1.2; hIAP block: 70*; mIAP inh: -21; bIAP activator: 1; bIAP inhibitor: -2; hIAP act confirm: -33

How did COc1ccc(OC)c(/C=N/N2CCN(c3ccc(Cl)cc3)CC2)c1 do in these assays?
hIAP act: 1.1; mIAP activ: 1; hIAP block: -12; mIAP inh: -1

What do the screens show for `CCOC(=O)c1ccc(Oc2cn[nH]c2-c2ccc(OCC(=O)NN)cc2O)cc1`?
hIAP act: 2.4*; mIAP activ: 0.94; hIAP block: -136; mIAP inh: 6; hIAP act confirm: 4

What do the screens show for `CC(C)[C@H](NC(=O)c1ccc(Cl)cc1)C(=O)OCC(=O)N1CCN(c2ccccc2)CC1`?
hIAP act: 0.96; mIAP activ: 1.1; hIAP block: 4; mIAP inh: -9

Results for O=C(CCn1c(=O)sc2ccccc21)NC1CCCCC1 ?
hIAP act: 1.1; mIAP activ: 1.1; hIAP block: -8; mIAP inh: -5

How did COc1cccc(-c2cc(C(=O)N3CCc4ccccc4C3)[nH]n2)c1 do in these assays?
hIAP act: 0.99; mIAP activ: 1.1; hIAP block: 1; mIAP inh: -14

How did CNC(=S)NNC(=O)c1cccn(Cc2cccc(Cl)c2)c1=O do in these assays?
hIAP act: 2*; mIAP activ: 0.82; hIAP block: -101; mIAP inh: 18; bIAP activator: 1.3; bIAP inhibitor: -35; hIAP act confirm: 6

Results for CC1(C)Oc2ccc3ccc(=O)oc3c2/C(=C/N)C1=O ?
hIAP act: 1.2; mIAP activ: 0.93; hIAP block: -23; mIAP inh: 7; bIAP activator: 1; bIAP inhibitor: 3

Screening data: PubChem, Sanford-Burnham Center for Chemical Genomics
